Data: ChEMBL document CHEMBL3102786, “Anilides and quinolones with nitrogen-bearing substituents from benzothiophene and thienothiophene series: synthesis, photochemical synthesis, cytostatic evaluation, 3D-derived QSAR analysis and DNA-binding properties” (Eur J Med Chem, 2014)
Active and inactive are the calls of the source. The rule behind the calls is not given here.

Experiments:
[1] = biological target: DNA topoisomerase 2-alpha (Homo sapiens) (UniProt P11388); assay: Inhibition of DNA topoisomerase 2 (unknown origin)-mediated DNA cleavage assessed as linear band at 50 uM by agarose gel electrophoresis
Outline: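 Topoisomerase II DNA cleavage assay was run per an earlier method, with etoposide as the Topo II poison positive control. Compounds came from 10 mM DMSO stocks freshly diluted in aqueous buffer.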

[2] = biological target: T1, DNA topoisomerase 1 (Homo sapiens) (UniProt P11387); assay: Inhibition of human topoisomerase 1-mediated DNA cleavage assessed as accumulation of nicked DNA at 1 to 50 uM by agarose gel electrophoresis
T1 sequence (whole entry): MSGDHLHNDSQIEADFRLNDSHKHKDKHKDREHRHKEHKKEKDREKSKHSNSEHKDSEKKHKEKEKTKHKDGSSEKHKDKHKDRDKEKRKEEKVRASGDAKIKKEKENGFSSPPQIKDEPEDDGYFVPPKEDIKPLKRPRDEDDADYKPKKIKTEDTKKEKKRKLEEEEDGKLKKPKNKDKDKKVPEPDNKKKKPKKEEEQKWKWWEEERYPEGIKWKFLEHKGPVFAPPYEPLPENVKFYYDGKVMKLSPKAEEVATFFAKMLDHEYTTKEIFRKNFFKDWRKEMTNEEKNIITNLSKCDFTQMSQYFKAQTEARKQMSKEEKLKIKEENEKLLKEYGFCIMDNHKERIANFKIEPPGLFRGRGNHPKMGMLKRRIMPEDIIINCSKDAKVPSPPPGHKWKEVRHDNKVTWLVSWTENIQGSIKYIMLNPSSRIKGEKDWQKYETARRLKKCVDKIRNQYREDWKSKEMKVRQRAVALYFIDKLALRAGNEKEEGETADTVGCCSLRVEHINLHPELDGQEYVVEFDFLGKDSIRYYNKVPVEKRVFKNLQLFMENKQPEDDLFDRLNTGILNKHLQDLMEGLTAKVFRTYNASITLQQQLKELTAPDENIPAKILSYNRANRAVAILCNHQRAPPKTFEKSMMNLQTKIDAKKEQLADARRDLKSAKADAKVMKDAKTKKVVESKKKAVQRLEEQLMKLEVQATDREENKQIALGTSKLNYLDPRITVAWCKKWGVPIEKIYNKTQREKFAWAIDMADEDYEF
Outline: (§1)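 Supercoiled pUC19 plasmid was incubated with or without compound across the stated µM range, then relaxed with human topoisomerase I. Reactions were stopped with SDS and proteinase K. Samples were run on a 1% agarose gel in TBE for 2 h at 120 V and post-stained with ethidium bromide. Supercoiled, relaxed and nicked bands were scored under UV.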

Nucleic Acid [3] = assay: Binding affinity to Escherichia coli supercoiled pUC19 DNA assessed as intercalation at 1 to 50 uM by agarose gel electrophoresis in presence of human DNA topoisomerase 1; type: nucleic-acid assay; outline: as §1
DNA [4] = assay: Binding affinity to calf thymus DNA assessed as change in melting temperature at 1 drug/DNA ratio by spectrophotometry; type: nucleic-acid assay; details: Bos taurus
Outline: (§2)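 CT-DNA (20 µM) was dialyzed and incubated alone or with compound at drug/base-pair ratio R 0.25–1 in BPE buffer (6 mM Na2HPO4, 2 mM NaH2PO4, 1 mM EDTA, pH 7.1). A260 was read every min from 20–100 °C at 1 °C/min against a compound-matched reference. Tm was taken from the first-derivative midpoint, and ΔTm = Tm(drug+DNA) − Tm(DNA alone).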

DNA [5] = assay: Binding affinity to calf thymus DNA assessed as change in melting temperature at 0.5 drug/DNA ratio by spectrophotometry; type: nucleic-acid assay; details: Bos taurus; outline: as §2
[6] = Cytotoxicity against human H460 cells after 72 hrs by MTT assay; type: functional, cell-based, NCI-H460
Outline: (§3)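 HCT 116 and H 460 were seeded at 3×10^4 cells/mL and MCF-7 at 5×10^4 cells/mL in DMEM with 10% FBS, 2 mM glutamine and antibiotics, at 37 °C in 5% CO2. Compounds were added after 24 h (DMSO <1%). After 72 h, MTT absorbance was read at 570 nm. Runs were technical quadruplicates with ≥2 biological replicates, and IC50 was obtained by linear interpolation around 50% growth.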

DNA [7] = assay: Binding affinity to calf thymus DNA assessed as change in melting temperature at 0.25 drug/DNA ratio by spectrophotometry; type: nucleic-acid assay; details: Bos taurus; outline: as §2
MCF7 = assay: Cytotoxicity against human MCF7 cells after 72 hrs by MTT assay; type: functional, cell-based; outline: as §3
HCT-116 = assay: Cytotoxicity against human HCT116 cells after 72 hrs by MTT assay; type: functional, cell-based; outline: as §3
Nucleic Acid [8] = assay: Binding affinity to Escherichia coli supercoiled pUC19 DNA assessed as intercalation at 20 to 50 uM by agarose gel electrophoresis in presence of human DNA topoisomerase 1; type: nucleic-acid assay; outline: as §1
DNA [9] = assay: Binding affinity to calf thymus DNA assessed as hypochromic effect at 20 uM by UV-Visible spectroscopy relative to control; type: nucleic-acid assay; details: Bos taurus
Outline: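 Compound (20 µM) in BPE buffer pH 7.1 was titrated with CT-DNA, 10–100 µM in 10 µM steps and then to 200 µM in 20 µM steps (base pairs). Spectra were recorded from 230–530 nm in a 10 mm quartz cuvette, referenced against a cuvette holding the same DNA concentration.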

Nucleic Acid [10] = assay: Binding affinity to Escherichia coli supercoiled pUC19 DNA assessed as intercalation at 0.2 to 5 uM by agarose gel electrophoresis in presence of human DNA topoisomerase 1; type: nucleic-acid assay; outline: as §1
[11] = Binding affinity to DNA (unknown origin) assessed as inhibition of DNase1-mediated cleavage at 2 to 5 uM by DNase1 footprinting assay
Outline: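 DNase I footprinting run essentially per an earlier protocol. Gels were exposed to a storage screen at room temperature and then scanned. Compounds were made as 10 mM DMSO stocks and freshly diluted into aqueous buffer.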

DNA [12] = assay: Binding affinity to calf thymus DNA at 50 uM by circular dichroism spectra analysis; type: nucleic-acid assay; details: Bos taurus
Outline: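 Drug (50 µM) was incubated in BPE buffer with or without CT-DNA at 0.1–100 µM. CD spectra were recorded from 480 to 230 nm in a 10 mm quartz cell at 20 °C under Peltier control.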

Sequence of DNA topoisomerase 2-alpha (Homo sapiens) (P11388 whole entry): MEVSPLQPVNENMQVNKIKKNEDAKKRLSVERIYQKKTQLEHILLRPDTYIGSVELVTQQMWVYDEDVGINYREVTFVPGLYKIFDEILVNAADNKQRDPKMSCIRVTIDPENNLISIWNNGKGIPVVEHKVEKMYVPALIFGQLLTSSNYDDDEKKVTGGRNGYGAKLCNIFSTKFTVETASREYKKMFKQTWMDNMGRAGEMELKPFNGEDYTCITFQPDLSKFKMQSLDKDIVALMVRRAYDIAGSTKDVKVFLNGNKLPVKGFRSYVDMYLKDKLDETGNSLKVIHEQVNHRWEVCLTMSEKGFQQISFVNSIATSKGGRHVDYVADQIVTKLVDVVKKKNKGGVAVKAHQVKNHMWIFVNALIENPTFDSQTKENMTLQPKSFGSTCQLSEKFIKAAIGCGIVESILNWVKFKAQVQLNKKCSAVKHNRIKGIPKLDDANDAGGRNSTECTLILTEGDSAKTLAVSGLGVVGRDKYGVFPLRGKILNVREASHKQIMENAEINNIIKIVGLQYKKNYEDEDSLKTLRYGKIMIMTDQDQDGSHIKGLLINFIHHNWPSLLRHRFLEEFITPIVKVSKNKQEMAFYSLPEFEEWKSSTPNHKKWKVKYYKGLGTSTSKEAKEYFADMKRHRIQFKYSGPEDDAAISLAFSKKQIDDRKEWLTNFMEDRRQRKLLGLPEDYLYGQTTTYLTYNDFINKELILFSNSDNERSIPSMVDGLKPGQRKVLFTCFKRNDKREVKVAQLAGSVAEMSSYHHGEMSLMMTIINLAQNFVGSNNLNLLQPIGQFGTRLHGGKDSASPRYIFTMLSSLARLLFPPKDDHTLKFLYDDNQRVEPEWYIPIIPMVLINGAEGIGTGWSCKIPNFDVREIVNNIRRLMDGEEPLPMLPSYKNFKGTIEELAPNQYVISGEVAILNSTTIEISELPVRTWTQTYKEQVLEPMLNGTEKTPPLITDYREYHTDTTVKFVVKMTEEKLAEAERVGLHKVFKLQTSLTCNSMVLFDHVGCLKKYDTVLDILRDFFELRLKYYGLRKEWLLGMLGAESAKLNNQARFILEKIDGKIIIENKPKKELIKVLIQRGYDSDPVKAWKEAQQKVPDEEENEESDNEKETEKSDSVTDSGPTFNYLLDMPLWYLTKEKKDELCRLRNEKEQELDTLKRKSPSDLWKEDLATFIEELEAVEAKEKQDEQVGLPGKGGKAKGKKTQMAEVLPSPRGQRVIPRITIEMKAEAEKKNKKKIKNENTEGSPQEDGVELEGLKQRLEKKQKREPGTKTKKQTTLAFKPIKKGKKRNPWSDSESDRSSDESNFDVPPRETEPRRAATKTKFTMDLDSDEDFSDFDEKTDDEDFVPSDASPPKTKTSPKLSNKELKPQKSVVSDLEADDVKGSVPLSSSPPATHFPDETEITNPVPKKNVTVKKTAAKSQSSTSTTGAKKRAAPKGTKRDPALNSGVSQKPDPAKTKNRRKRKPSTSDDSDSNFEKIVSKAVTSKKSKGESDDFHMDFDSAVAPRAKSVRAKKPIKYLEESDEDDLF

Compound | Topo II DNA cleavage inhibition (active/not active) [1] | inhibition [2] | Activity (DNA [4]) | Activity (DNA [5]) | IC50 ([6]; Homo sapiens, NCI-H460, 72 h) | Activity (DNA [7]) | IC50 (MCF7; Homo sapiens, MCF7, 72 h) | IC50 (HCT-116; Homo sapiens, HCT-116, 72 h) | other results
CN(C)c1ccc2[nH]c(=O)c3sc4ccccc4c3c2c1 | inactive | inactive | inactive | inactive | 37 µM | inactive | 7 µM | 7 µM | Activity (Nucleic Acid [3]): inactive
CC(=O)Nc1ccc(NC(=O)c2sc3ccccc3c2Cl)cc1 | inactive | – | inactive | inactive | > 100 µM | inactive | > 100 µM | > 100 µM | –
Nc1ccc2[nH]c(=O)c3sc4ccccc4c3c2c1 [listing 1 of 3 here] | inactive | inactive | inactive | inactive | – | inactive | – | – | Activity (Nucleic Acid [8]): Active; Activity (DNA [9]): 58%; ΔTm (DNA [5]): 2 °C
CN(C)c1ccc(NC(=O)c2sc3sccc3c2Cl)cc1 | – | – | – | – | > 100 µM | – | > 100 µM | > 100 µM | –
Cn1c(=O)c2sc3ccccc3c2c2cc([N+](C)(C)C)ccc21 | inactive | inactive | – | – | 18 µM | – | 10 µM | 5 µM | Activity (Nucleic Acid [10]): Active; Activity [11]: Active; Activity (DNA [12]): inactive; Activity (DNA [9]): 48%; ΔTm (DNA [4]): 5.9 °C; ΔTm (DNA [5]): 2.9 °C
O=C(Nc1ccc([N+](=O)[O-])cc1)c1sc2ccccc2c1Cl | inactive | – | inactive | inactive | 55 µM | inactive | > 100 µM | ≥ 100 µM | –
CC(=O)Nc1ccc(NC(=O)c2sc3sccc3c2Cl)cc1 | – | – | – | – | > 100 µM | – | > 100 µM | ≥ 100 µM | –
C[N+](C)(C)c1ccc(NC(=O)c2sc3ccccc3c2Cl)cc1 | Active | inactive | – | – | 20 µM | – | 17 µM | 17 µM | Activity (Nucleic Acid [8]): Active; Activity (DNA [9]): 23%; ΔTm (DNA [4]): 3 °C; ΔTm (DNA [5]): 1 °C
Nc1ccc(NC(=O)c2sc3ccccc3c2Cl)cc1 [listing 1 of 3 here] | – | – | – | – | > 100 µM | – | – | ≥ 100 µM | IC50 (MCF7; mcf7): 24 µM
CN(C)c1ccc2c(c1)c1c(sc3ccccc31)c(=O)n2C | inactive | inactive | – | – | 13 µM | – | 16 µM | 5 µM | Activity (Nucleic Acid [8]): Active; Activity (DNA [9]): 46%; ΔTm (DNA [4]): 3 °C; ΔTm (DNA [5]): 0 °C
CC(=O)N(C)c1ccc2c(c1)c1c(sc3ccccc31)c(=O)n2C | – | – | – | – | 40 µM | – | ≥ 100 µM | 14 µM | –
Nc1ccc(NC(=O)c2sc3ccccc3c2Cl)cc1 [listing 2 of 3 here] | inactive | inactive | inactive | inactive | – | inactive | – | – | Activity (Nucleic Acid [3]): inactive
Nc1ccc2[nH]c(=O)c3sc4ccccc4c3c2c1 [listing 2 of 3 here] | – | – | – | – | 6 µM | – | 2 µM | 3 µM | –
CN(C)c1ccc(NC(=O)c2sc3ccccc3c2Cl)cc1 | inactive | – | inactive | inactive | > 100 µM | inactive | > 100 µM | > 100 µM | –
Nc1ccc2[nH]c(=O)c3sc4ccccc4c3c2c1 [listing 3 of 3 here] | – | – | – | – | – | – | – | – | IC50 ([6]; nci-h460): 9 µM; IC50 (HCT-116; hct-116): 4 µM
CC(=O)Nc1ccc2c(c1)c1c(sc3ccccc31)c(=O)n2CCCN(C)C | inactive | inactive | – | – | 0.3 µM | – | 0.6 µM | 0.2 µM | Activity (Nucleic Acid [10]): Active; Activity [11]: Active; Activity (DNA [9]): 24%; ΔTm (DNA [4]): 19 °C; ΔTm (DNA [5]): 12.7 °C; ΔTm (DNA [7]): 10 °C
Nc1ccc(NC(=O)c2sc3ccccc3c2Cl)cc1 [listing 3 of 3 here] | – | – | – | – | – | – | – | – | IC50 (MCF7; mcf7): ≥ 100 µM
O=c1[nH]c2ccc([N+](=O)[O-])cc2c2c1sc1ccccc12 | inactive | inactive | – | – | 18 µM | – | 49 µM | 22 µM | Activity (Nucleic Acid [3]): inactive
O=C(Nc1ccc([N+](=O)[O-])cc1)c1sc2sccc2c1Cl | – | – | – | – | > 100 µM | – | ≥ 100 µM | > 100 µM | –
CC(=O)Nc1ccc2[nH]c(=O)c3sc4ccccc4c3c2c1 | inactive | inactive | inactive | inactive | > 100 µM | inactive | 76 µM | 30 µM | Activity (Nucleic Acid [8]): Active
